Series [1] in a line: MRT (0 to infinity) in BALB/c mouse at 10 mg/kg, po measured upto 24 hrs by LC-MS/MS analysis. The class given is ADME, organism-based. The following applies: in vivo. In short, it runs like this:
(§1)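 Female BALB/c mice, 16−21 g, three per route. Oral dosing at 10 mg/kg as a 5 mg/mL suspension in 0.5% carboxymethyl cellulose. IV dosing at 1 mg/kg as a 1 mg/mL solution in 10% DMSO/50% PEG400/40% water. Blood sampled 15 min to 24 h after oral dosing and 5 min to 24 h after iv. LC/MS/MS quantification in ESI positive mode. Noncompartmental analysis; F = (AUCpo×dose_iv)/(AUCiv×dose_po)×100%.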

In series [2] the test system is Vero. Nature of the series: Cytotoxicity against african green monkey Vero cells after 48 hrs by MTT assay. The class given is cell-based. To be noted: Chlorocebus sabaeus. An outline of the steps:
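Vero cells grown in RPMI1640 with 10% FBS at 37 °C, 5% CO2. Cells diluted to 4 × 10⁵ cells/mL. Compounds given as three-fold serial dilutions, final 64−0.26 μg/mL, for 48 h at 37 °C. Monolayers washed with warm HBSS, then MTT added for 4 h. Absorbance read at 492 nm.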
(Tetrazolium assays rely on reduction of a dye to a coloured formazan, in cell work by metabolically active cells.)

Series [3] concerns Enterococcus faecium. Nature of the series: Antibacterial activity against Enterococcus faecium ATCC 49624 assessed as bacterial growth inhibition after 18 hrs by broth microdilution method. The class given is functional. An outline of the steps:
(§2)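 Broth microdilution in 96-well plates. Media: cation-adjusted Mueller−Hinton broth for S. aureus, brain heart infusion for VRE, Mueller−Hinton broth for the other strains. Incubated at 37 °C for 18 h, then A600 read. Percent growth inhibition calculated against 1% DMSO vehicle.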
(Dilution methods test growth across graded concentrations, often in twofold steps.)

For series [4], the system named is Enterococcus faecalis. Nature of the series: Antibacterial activity against linezolid resistant Enterococcus faecalis assessed as bacterial growth inhibition after 18 hrs by broth microdilution method. The class given is functional.
The test system of series [5] is Enterococcus faecalis. Briefly: Antibacterial activity against Enterococcus faecalis ATCC 29212 assessed as bacterial growth inhibition after 18 hrs by broth microdilution method. The class given is functional. In short, it runs like this:
as §2

Series [6] in a line: Clearance in BALB/c mouse at 1 mg/kg, iv measured upto 24 hrs by LC-MS/MS analysis. The following applies: in vivo. The class given is ADME, organism-based. An outline of the steps: as §1
The nature of series [7]: Cmax in BALB/c mouse at 1 mg/kg, iv measured upto 24 hrs by LC-MS/MS analysis. Set-up: route intravenous, dose 1 mg/kg, time <=24. The class given is ADME, organism-based. The following applies: in vivo. An outline of the steps: as §1
In series [8] the test system is Enterococcus. Briefly: Antibacterial activity against vancomycin resistant Enterococcus assessed as bacterial growth inhibition after 18 hrs by broth microdilution method. The class given is functional.
A short description of series [9]: Elimination half life in BALB/c mouse at 1 mg/kg, iv measured upto 24 hrs by LC-MS/MS analysis. The class given is ADME, organism-based. The following applies: in vivo, read-out: beta t1/2 (converted). An outline of the steps: as §1
Series [10] is described as follows: Inhibition of mitochondrial protein synthesis in […] H9C2 cells after 5 days by ELISA. The class given is functional, cell-based. The following applies: Rattus norvegicus, H9c2, 120 h. An outline of the steps:
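H9C2 cells in DMEM with 10% FBS, glutamine and NEAA, seeded at 1500 cells/well. After 18 h, compounds added at final 200 to 0.03 μM in nine 3-fold steps, then 5 days at 37 °C, 5% CO2. Negative control 0.5% DMSO. Mitochondrial protein synthesis read by MitoBiogenesis In-Cell ELISA; IC50 fitted.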
A general note: ELISA stands for enzyme-linked immunosorbent assay.

Series [11] deals with Staphylococcus aureus. Nature of the series: Antibacterial activity against vancomycin intermediate Staphylococcus aureus assessed as bacterial growth inhibition after 18 hrs by broth microdilution method. The class given is functional.
A short description of series [12]: AUC (0 to t) in BALB/c mouse at 1 mg/kg, iv measured upto 24 hrs by LC-MS/MS analysis. More on the design: route intravenous, dose 1 mg/kg, time <=24. The class given is ADME, organism-based. The following applies: in vivo. In short, it runs like this:
as §1

Series [13] deals with Staphylococcus epidermidis. Briefly: Antibacterial activity against methicillin resistant Staphylococcus epidermidis assessed as bacterial growth inhibition after 18 hrs by broth microdilution method. The class given is functional.
A short description of series [14]: Metabolic stability in CD-1 mouse liver microsomes incubated for 30 mins by LC-MS analysis. To be noted: CD-1, mouse, liver microsomes, read-out: Stabilty. The class given is ADME, Microsome. An outline of the steps: (§3)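 Microsomes from male CD-1 mouse or pooled human, 1 mg/mL protein in 0.05 M phosphate buffer pH 7.4. Compound at final 0.1 μM with DMSO cosolvent. Incubated at 37 °C with 1 mM NADPH, or with buffer in place of NADPH. Sampled at 0 and 30 min and quenched with acetonitrile. LC−MS measurement; substrate remaining at 30 min normalized to time zero.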

Series [15] is described as follows: Apparent volume of distribution in BALB/c mouse at 1 mg/kg, iv measured upto 24 hrs by LC-MS/MS analysis. The class given is ADME, organism-based. To be noted: in vivo, read-out: Vz. In short, it runs like this: as §1
For series [16], the system named is Escherichia coli. Nature of the series: Antibacterial activity against Escherichia coli 25922 assessed as inhibition of bacterial growth incubated for 18 hrs by broth microdilution method. The class given is functional. The following applies: ATCC 25922. An outline of the steps:
as §2

Series [17] can be described thus: Metabolic stability in CD-1 mouse liver microsomes assessed as substrate remaining in presence of NADPH incubated for 30 mins by LC-MS analysis. The class given is ADME, Microsome. The following applies: read-out: Stabilty. In short, it runs like this: as §3
Series [18] is described as follows: AUC (0 to infinity) in BALB/c mouse at 1 mg/kg, iv measured upto 24 hrs by LC-MS/MS analysis. The class given is ADME, organism-based. More on the design: route intravenous, dose 1 mg/kg, time <=24. The following applies: in vivo. In short, it runs like this: as §1

Values after ≈ are worked out from the molar mass of the structure shown.

As a reminder, the MRT inf is a mean duration of stay, worked out from the concentration-time curve. What is called IC50 is the midpoint of a concentration-inhibition curve. Usually MIC stands for the least concentration at which growth counts as inhibited. The clearance is a measure of how efficiently the substance is removed, as volume per time. The Cmax is the highest concentration seen after dosing. The AUC(0-t) is the area under the concentration-time curve up to a stated or last time point. What is called AUC(0-inf) is total exposure, with the tail of the curve extrapolated. In series [1], `CC(=O)NC[C@@H]1OC(=O)N2Cc3cc(-c4ccc(C#N)nc4)c(F)cc3O[C@@H]12` yielded an MRT inf of 5.86 h. For the same compound, the IC50 in [2] was greater than 64 µg/mL; in [10], 1630 nM. Also, the minimal inhibitory concentration (MIC) in [3] turned out to be 1 µg/mL (≈ 2.62 µM); in [4], 1 µg/mL (≈ 2.62 µM); in series [5], 0.5 µg/mL (≈ 1.31 µM); in series [8] it was 0.25 µg/mL (≈ 0.654 µM); in series [11] it was 0.25 µg/mL (≈ 0.654 µM); in series [13], 1 µg/mL (≈ 2.62 µM). The minimal inhibitory concentration (MIC) in series [16] was greater than 64 µg/mL. Further, the clearance in series [6] stood at 2.71 mL/min/kg. This compound displayed a maximum concentration (Cmax) in [7] of 1790 ng/mL. Also, the half-life in series [9] is 4.08 h. Besides, the AUC(0-t) at 24 h in [12] came out at 6080 ng·h/mL. Moreover, the remaining at 0.5 h in series [14] turned out to be 108%; in [17] it was 95.5%. Moreover, in [15], the Vd was determined as 0.762 L/kg. In series [18], this compound returned an AUC(0-inf) of 6160 ng·h/mL.

For the origin of these results see ChEMBL document CHEMBL4837188, “Identification of Novel Tricyclic Benzo[1,3]oxazinyloxazolidinones as Potent Antibacterial Agents with Excellent Pharmacokinetic Profiles against Drug-Resistant Pathogens” (J Med Chem, 2021).
